# Tested on: U2OS
# Assay: Multiplex assay against U2OS
# Assay type: toxicity, cell-based
# Conditions: human
# In short: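 Tubulin, mitochondrial-mass and membrane-permeability phenotypes are per cents of healthy-nucleus cells. Cells were gated by CellPathfinder machine learning into Hoechst high-intensity objects or normal cells, normal cells into healthy, pyknosed or fragmented nuclei, and pyknosed cells into mitotic or apoptotic. Before that, live cells stained at seeding with Hoechst33342, BioTracker Green Microtubule Cytoskeleton Dye, MitoTracker Red and Annexin V Alexa Fluor 680 were imaged on a CQ1 microscope at 37°C and 5% CO2 after compound addition.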
# [1] = 12 h, 1 µM, compound concentration 1 uM, replicate 1
# [2] = 12 h, 1 µM, compound concentration 1 uM, replicate 2
# [3] = 12 h, 10 µM, compound concentration 10 uM, replicate 1
# [4] = 12 h, 10 µM, compound concentration 10 uM, replicate 2
# [5] = 24 h, 1 µM, compound concentration 1 uM, replicate 1
# [6] = 24 h, 1 µM, compound concentration 1 uM, replicate 2
# [7] = 24 h, 10 µM, compound concentration 10 uM, replicate 1
# [8] = 24 h, 10 µM, compound concentration 10 uM, replicate 2
# [9] = 48 h, 1 µM, compound concentration 1 uM, replicate 1
# [10] = 48 h, 1 µM, compound concentration 1 uM, replicate 2
# [11] = 48 h, 10 µM, compound concentration 10 uM, replicate 1
# [12] = 48 h, 10 µM, compound concentration 10 uM, replicate 2
compound,measurement,setting,value
CSc1ccccc1N1CCN(CCCCCC(=O)NC2CCCc3ccccc32)CC1.Cl (configuration not stated),Population Apoptotic (%),[1],62%
same,Population Fragmented Nuclei (%),[1],22%
same,Population Healthy Nuclei (%),[1],61%
same,Population Hoechst High Intensity Objects (%),[1],9%
same,Population Membrane Permeable-Phenotype (%),[1],73%
same,Population Mitochondria Different-Phenotype (%),[1],71%
same,Population Mitotic Cells (%),[1],37%
same,Population Normal (%),[1],90%
same,Population Pyknosed Nuclei (%),[1],15%
same,Population Tubulin-Different-Phenotype (%),[1],88%
same,Total Cell Count,[1],222
same,Population Apoptotic (%),[2],36%
same,Population Fragmented Nuclei (%),[2],24%
same,Population Healthy Nuclei (%),[2],63%
same,Population Hoechst High Intensity Objects (%),[2],3%
same,Population Membrane Permeable-Phenotype (%),[2],51%
same,Population Mitochondria Different-Phenotype (%),[2],85%
same,Population Mitotic Cells (%),[2],63%
same,Population Normal (%),[2],96%
same,Population Pyknosed Nuclei (%),[2],11%
same,Population Tubulin-Different-Phenotype (%),[2],72%
same,Total Cell Count,[2],101
same,Population Apoptotic (%),[3],70%
same,Population Fragmented Nuclei (%),[3],41%
same,Population Healthy Nuclei (%),[3],39%
same,Population Hoechst High Intensity Objects (%),[3],8%
same,Population Membrane Permeable-Phenotype (%),[3],67%
same,Population Mitochondria Different-Phenotype (%),[3],90%
same,Population Mitotic Cells (%),[3],29%
same,Population Normal (%),[3],91%
same,Population Pyknosed Nuclei (%),[3],18%
same,Population Tubulin-Different-Phenotype (%),[3],96%
same,Total Cell Count,[3],221
same,Population Apoptotic (%),[4],84%
same,Population Fragmented Nuclei (%),[4],23%
same,Population Healthy Nuclei (%),[4],55%
same,Population Hoechst High Intensity Objects (%),[4],4%
same,Population Membrane Permeable-Phenotype (%),[4],60%
same,Population Mitochondria Different-Phenotype (%),[4],92%
same,Population Mitotic Cells (%),[4],16%
same,Population Normal (%),[4],95%
same,Population Pyknosed Nuclei (%),[4],21%
same,Population Tubulin-Different-Phenotype (%),[4],98%
same,Total Cell Count,[4],125
same,Population Apoptotic (%),[5],54%
same,Population Fragmented Nuclei (%),[5],22%
same,Population Healthy Nuclei (%),[5],60%
same,Population Hoechst High Intensity Objects (%),[5],6%
same,Population Membrane Permeable-Phenotype (%),[5],63%
same,Population Mitochondria Different-Phenotype (%),[5],63%
same,Population Mitotic Cells (%),[5],45%
same,Population Normal (%),[5],94%
same,Population Pyknosed Nuclei (%),[5],17%
same,Population Tubulin-Different-Phenotype (%),[5],75%
same,Total Cell Count,[5],250
same,Population Apoptotic (%),[6],58%
same,Population Fragmented Nuclei (%),[6],25%
same,Population Healthy Nuclei (%),[6],58%
same,Population Hoechst High Intensity Objects (%),[6],2%
same,Population Membrane Permeable-Phenotype (%),[6],46%
same,Population Mitochondria Different-Phenotype (%),[6],74%
same,Population Mitotic Cells (%),[6],41%
same,Population Normal (%),[6],97%
same,Population Pyknosed Nuclei (%),[6],15%
same,Population Tubulin-Different-Phenotype (%),[6],63%
same,Total Cell Count,[6],111
same,Population Apoptotic (%),[7],89%
same,Population Fragmented Nuclei (%),[7],44%
same,Population Healthy Nuclei (%),[7],28%
same,Population Hoechst High Intensity Objects (%),[7],6%
same,Population Membrane Permeable-Phenotype (%),[7],79%
same,Population Mitochondria Different-Phenotype (%),[7],81%
same,Population Mitotic Cells (%),[7],10%
same,Population Normal (%),[7],93%
same,Population Pyknosed Nuclei (%),[7],26%
same,Population Tubulin-Different-Phenotype (%),[7],91%
same,Total Cell Count,[7],219
same,Population Apoptotic (%),[8],94%
same,Population Fragmented Nuclei (%),[8],19%
same,Population Healthy Nuclei (%),[8],44%
same,Population Hoechst High Intensity Objects (%),[8],10%
same,Population Membrane Permeable-Phenotype (%),[8],90%
same,Population Mitochondria Different-Phenotype (%),[8],56%
same,Population Mitotic Cells (%),[8],5%
same,Population Normal (%),[8],89%
same,Population Pyknosed Nuclei (%),[8],37%
same,Population Tubulin-Different-Phenotype (%),[8],97%
same,Total Cell Count,[8],112
same,Population Apoptotic (%),[9],64%
same,Population Fragmented Nuclei (%),[9],25%
same,Population Healthy Nuclei (%),[9],53%
same,Population Hoechst High Intensity Objects (%),[9],8%
same,Population Membrane Permeable-Phenotype (%),[9],42%
same,Population Mitochondria Different-Phenotype (%),[9],56%
same,Population Mitotic Cells (%),[9],35%
same,Population Normal (%),[9],91%
same,Population Pyknosed Nuclei (%),[9],21%
same,Population Tubulin-Different-Phenotype (%),[9],50%
same,Total Cell Count,[9],272
same,Population Apoptotic (%),[10],95%
same,Population Fragmented Nuclei (%),[10],28%
same,Population Healthy Nuclei (%),[10],52%
same,Population Hoechst High Intensity Objects (%),[10],5%
same,Population Membrane Permeable-Phenotype (%),[10],41%
same,Population Mitochondria Different-Phenotype (%),[10],63%
same,Population Mitotic Cells (%),[10],4%
same,Population Normal (%),[10],94%
same,Population Pyknosed Nuclei (%),[10],18%
same,Population Tubulin-Different-Phenotype (%),[10],44%
same,Total Cell Count,[10],137
same,Population Apoptotic (%),[11],98%
same,Population Fragmented Nuclei (%),[11],43%
same,Population Healthy Nuclei (%),[11],18%
same,Population Hoechst High Intensity Objects (%),[11],15%
same,Population Membrane Permeable-Phenotype (%),[11],77%
same,Population Mitochondria Different-Phenotype (%),[11],33%
same,Population Mitotic Cells (%),[11],1%
same,Population Normal (%),[11],84%
same,Population Pyknosed Nuclei (%),[11],38%
same,Population Tubulin-Different-Phenotype (%),[11],75%
same,Total Cell Count,[11],232
same,Population Apoptotic (%),[12],100%
same,Population Fragmented Nuclei (%),[12],25%
same,Population Healthy Nuclei (%),[12],20%
same,Population Hoechst High Intensity Objects (%),[12],11%
same,Population Membrane Permeable-Phenotype (%),[12],85%
same,Population Mitochondria Different-Phenotype (%),[12],45%
same,Population Mitotic Cells (%),[12],0%
same,Population Normal (%),[12],88%
same,Population Pyknosed Nuclei (%),[12],54%
same,Population Tubulin-Different-Phenotype (%),[12],95%
same,Total Cell Count,[12],109
